Experimental data taken from ChEMBL document CHEMBL1212693, “Dorsomorphin inhibits BMP signals required for embryogenesis and iron metabolism” (Nat Chem Biol, 2008).
Activity calls are given as the source filed them. The calls are words filed in the database; no cut-off is given here.

Columns and labels:
Mus musculus [1] = species: Mus musculus; test: Inhibition of BMPR1-mediated Smad-5 phosphorylation in BMP6-stimulated mouse PASMC at 4 uM treated 30 mins before BMP6 challenge measured after 30 mins by immunoblot analysis
In short: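 Wild-type mouse PASMCs were kept in RPMI with 0.5% FCS for 24 h. They were preincubated with compound or vehicle for 30 min, then stimulated for 30 min with recombinant BMP2, BMP4, BMP6 or BMP7 at 10 ng ml−1. Lysates in SDS buffer were immunoblotted with anti-phospho-SMAD1/5/8. Total SMAD1 and α-tubulin served as loading controls, and bands were quantified by phosphorimager.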

Mus musculus [2] = species: Mus musculus; test: Inhibition of BMPR1-mediated Smad-5 phosphorylation in BMP6-stimulated mouse BMPR2 deficient PASMC at 4 uM treated 30 mins before BMP6 challenge measured after 30 mins by immunoblot analysis
Danio rerio = species: Danio rerio; test: Inhibition of BMPR1 in zebrafish assessed as penetrance of moderate embryonic axis dorsalization at 10 uM treated continuously from 10 hrs post-fertilization measured at 48 hrs; set-up: scale not given: the % may be the effect or the level left
In short: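 Compound added at the stated times and concentrations. Gross morphology scored visually at up to 48 h.p.f. for dorsalization of the embryonic axis.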

Question: What does the source list for `c1cc(-c2cnn3cc(-c4ccc(OCCN5CCCCC5)cc4)cnc23)ccn1` [DORSOMORPHIN]?
Answer: inhibition (Mus musculus [1]): Active; inhibition (Mus musculus [2]): Active; Activity (Danio rerio): 0%
